The text below walks through data of ChEMBL document CHEMBL4007422 (J Med Chem, 2017).

Molecules are shown by their SMILES. Active and inactive are the calls of the source. The calls are words filed in the database; no cut-off is given here.

Sequence of 5-hydroxytryptamine receptor 4 (Homo sapiens) (Q13639 whole entry): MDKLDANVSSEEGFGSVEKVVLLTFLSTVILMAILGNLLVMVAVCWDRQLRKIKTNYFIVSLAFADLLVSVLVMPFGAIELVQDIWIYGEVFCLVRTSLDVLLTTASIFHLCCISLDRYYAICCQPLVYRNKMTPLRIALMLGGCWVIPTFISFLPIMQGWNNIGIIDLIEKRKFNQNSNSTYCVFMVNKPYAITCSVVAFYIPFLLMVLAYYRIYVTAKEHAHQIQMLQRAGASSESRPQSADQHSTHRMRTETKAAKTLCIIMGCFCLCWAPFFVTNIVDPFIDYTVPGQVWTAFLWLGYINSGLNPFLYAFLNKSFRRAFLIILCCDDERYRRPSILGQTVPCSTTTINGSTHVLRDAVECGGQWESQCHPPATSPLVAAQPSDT

Tested on in the first data set: not listed separately
In words: Apparent volume of distribution in Wistar rat at 10 mg/kg, iv by LC-MS/MS analysis. It is filed as ADME, organism-based. To be noted: in vivo, read-out: Vz.
With `CN1CCN(Cc2cn(S(=O)(=O)c3ccc(F)cc3)c3ccccc23)CC1`, the Vd worked out at 6.3 L/kg.

In the case of `COc1ccc2c(c1)c(CN1CCCN(C)CC1)cn2S(=O)(=O)c1ccc(C(C)C)cc1.Cl.Cl`, the Vd was 49.5 L/kg.

The target in another data set is Cytochrome P450 3A4 (Homo sapiens, UniProt P08684).
Sequence of Cytochrome P450 3A4 (P08684 whole entry): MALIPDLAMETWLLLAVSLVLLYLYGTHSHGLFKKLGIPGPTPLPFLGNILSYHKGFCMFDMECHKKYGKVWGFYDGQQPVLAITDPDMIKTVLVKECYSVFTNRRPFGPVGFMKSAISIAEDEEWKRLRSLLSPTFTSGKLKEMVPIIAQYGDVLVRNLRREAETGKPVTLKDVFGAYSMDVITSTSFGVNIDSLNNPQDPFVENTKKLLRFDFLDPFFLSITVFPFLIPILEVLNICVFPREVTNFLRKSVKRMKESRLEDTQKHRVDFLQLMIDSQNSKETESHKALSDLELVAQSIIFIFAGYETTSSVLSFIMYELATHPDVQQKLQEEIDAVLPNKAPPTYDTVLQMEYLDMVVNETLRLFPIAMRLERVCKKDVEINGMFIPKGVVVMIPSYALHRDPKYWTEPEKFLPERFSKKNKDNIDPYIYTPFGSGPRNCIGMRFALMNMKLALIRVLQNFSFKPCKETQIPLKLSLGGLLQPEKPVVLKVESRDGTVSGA
Settings: not given
On to `COc1ccc2c(c1)c(CN1CCCN(C)CC1)cn2S(=O)(=O)c1ccc(C(C)C)cc1.Cl.Cl`, for which inhibition was half-maximal at 2200 nM (IC50).

A further data set concerns Rattus norvegicus. The data set can be described thus: Reversal of time-induced amnesia in Wistar rat at 1 to 3 mg/kg, sc administered 60 mins prior to testing measured for 3 mins by object recognition test. It is filed as functional, organism-based.
Settings: not given
In the case of `CN(C)CCCOc1ccc2[nH]nc(S(=O)(=O)c3cccc4ccccc34)c2c1`, the outcome was Active.

A further data set addresses T1, 5-hydroxytryptamine receptor 1A (Homo sapiens) (UniProt P08908).
T1 sequence (whole entry): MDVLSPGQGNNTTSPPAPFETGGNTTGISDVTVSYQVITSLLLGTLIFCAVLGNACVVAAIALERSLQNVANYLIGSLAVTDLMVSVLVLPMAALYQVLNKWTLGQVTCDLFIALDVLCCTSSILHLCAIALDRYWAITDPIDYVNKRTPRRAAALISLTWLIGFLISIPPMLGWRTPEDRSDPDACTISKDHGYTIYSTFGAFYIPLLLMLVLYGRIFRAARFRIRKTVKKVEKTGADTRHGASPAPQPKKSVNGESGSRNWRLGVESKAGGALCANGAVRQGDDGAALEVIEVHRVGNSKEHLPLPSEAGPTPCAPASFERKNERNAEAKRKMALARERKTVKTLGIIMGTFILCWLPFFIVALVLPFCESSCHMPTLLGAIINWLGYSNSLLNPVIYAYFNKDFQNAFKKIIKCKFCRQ
In words: Displacement of [3H]-8-OH-DPAT from recombinant human 5-HT1A receptor expressed in HEK293 EBNA cell membranes after 120 mins by microbeta scintillation counting analysis.
Settings: not given
Consider `CN1CCN(Cc2cn(S(=O)(=O)c3ccc(F)cc3)c3ccccc23)CC1`, for which the outcome was inactive.

Take `COc1ccc2c(c1)c(CN1CCCN(C)CC1)cn2S(=O)(=O)c1ccc(C(C)C)cc1.Cl.Cl`: the outcome was inactive.

The target of the next data set is T2, 5-hydroxytryptamine receptor 6 (Homo sapiens, UniProt P50406). In words: Antagonist activity at recombinant human 5-HT6 receptor expressed in CHO cells assessed as inhibition of 5-HT stimulated cAMP accumulation after 4 hrs by luciferase reporter gene assay relative to control.
T2 sequence (P50406 whole entry): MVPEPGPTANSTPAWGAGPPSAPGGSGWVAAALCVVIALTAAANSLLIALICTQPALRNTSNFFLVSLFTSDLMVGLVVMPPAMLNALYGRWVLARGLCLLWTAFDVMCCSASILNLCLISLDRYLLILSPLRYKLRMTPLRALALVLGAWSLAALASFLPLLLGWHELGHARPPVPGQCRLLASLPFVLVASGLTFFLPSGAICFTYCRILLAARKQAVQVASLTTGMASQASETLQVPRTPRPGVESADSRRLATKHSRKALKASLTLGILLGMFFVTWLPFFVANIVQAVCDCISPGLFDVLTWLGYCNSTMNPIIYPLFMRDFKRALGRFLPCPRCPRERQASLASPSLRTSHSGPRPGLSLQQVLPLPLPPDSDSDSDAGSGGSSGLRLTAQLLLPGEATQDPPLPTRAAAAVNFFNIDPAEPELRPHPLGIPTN
Settings: not given
It is filed as functional, cell-based. In a few lines: (§1)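 Stable CHO line expressing recombinant human 5-HT6 receptor with a pCRE-luciferase reporter, a nonradioactive cell-based format. Output is Kb (nM), the mean of duplicate experiments, with Imax (%) also reported.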
(Cyclic AMP is a second messenger, typically raised through Gs and lowered through Gi signalling.)
With `CN1CCN(Cc2cn(S(=O)(=O)c3ccc(F)cc3)c3ccccc23)CC1`, the Imax is 98%.

Tested on in another data set: not listed separately
In words: (§2) Oral bioavailability in Wistar rat at 10 mg/kg by LC-MS/MS analysis. Format: ADME, organism-based. To be noted: Wistar, in vivo.
`CN1CCN(Cc2cn(S(=O)(=O)c3ccc(F)cc3)c3ccccc23)CC1`: the bioavailability (usually dose-corrected exposure relative to a reference, in per cent) was 17.5%.

For the next data set, the system named is Rattus norvegicus. The data set is described as §2. To be noted: in vivo. Format: ADME, organism-based.
With `COc1ccc2c(c1)c(CN1CCCN(C)CC1)cn2S(=O)(=O)c1ccc(C(C)C)cc1.Cl.Cl`, the F amounted to 4%.

The target in a further data set is 5-hydroxytryptamine receptor 7 (Rattus norvegicus) (UniProt P32305). The data set can be described thus: Binding affinity to recombinant rat 5-HT7 receptor expressed in CHOK1 cells assessed as inhibition of 5-HT stimulated cAMP accumulation after 4 hrs by luciferase reporter gene assay. Format: cell-based.
Sequence of 5-hydroxytryptamine receptor 7 (Rattus norvegicus) (P32305 whole entry): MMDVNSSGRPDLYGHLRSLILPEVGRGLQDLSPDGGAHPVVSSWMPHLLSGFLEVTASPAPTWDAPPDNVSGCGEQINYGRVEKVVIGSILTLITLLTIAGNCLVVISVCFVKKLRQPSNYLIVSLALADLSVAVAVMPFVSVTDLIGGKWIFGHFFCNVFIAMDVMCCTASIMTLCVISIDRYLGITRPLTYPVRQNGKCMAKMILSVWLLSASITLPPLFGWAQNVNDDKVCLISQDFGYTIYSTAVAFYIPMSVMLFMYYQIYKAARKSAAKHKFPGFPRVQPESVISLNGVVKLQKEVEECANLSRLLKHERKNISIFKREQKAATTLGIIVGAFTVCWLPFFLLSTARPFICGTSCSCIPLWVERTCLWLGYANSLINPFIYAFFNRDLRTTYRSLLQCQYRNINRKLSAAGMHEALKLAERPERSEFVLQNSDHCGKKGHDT
Settings: not given
With `CN1CCN(Cc2cn(S(=O)(=O)c3ccc(F)cc3)c3ccccc23)CC1`, the result was inactive.

For the compound `COc1ccc2c(c1)c(CN1CCCN(C)CC1)cn2S(=O)(=O)c1ccc(C(C)C)cc1.Cl.Cl`, the result was inactive.

Tested on in another data set: not listed separately
The data set can be described thus: (§3) AUC (0 to t) in Wistar rat at 10 mg/kg, po by LC-MS/MS analysis. It is filed as ADME, organism-based. To be noted: Wistar, in vivo.
Take `CN1CCN(Cc2cn(S(=O)(=O)c3ccc(F)cc3)c3ccccc23)CC1`: the AUC(0-t) – broadly, the area under the concentration-time curve up to a stated or last time point – turned out to be 221 ng·h/mL.

The subject of the next data set is Rattus norvegicus. Described as §3. It is filed as ADME, organism-based. To be noted: in vivo.
Compound `COc1ccc2c(c1)c(CN1CCCN(C)CC1)cn2S(=O)(=O)c1ccc(C(C)C)cc1.Cl.Cl` came in with an AUCt of 157 ng·h/mL.

In a further data set the target is T2, 5-hydroxytryptamine receptor 6. In words: Antagonist activity at recombinant human 5-HT6 receptor expressed in CHO cells assessed as inhibition of 5-HT stimulated cAMP accumulation after 4 hrs by luciferase reporter gene assay. It is filed as functional, cell-based.
Settings: not given
In a few lines: as §1
Consider `CN1CCN(Cc2cn(S(=O)(=O)c3ccc(F)cc3)c3ccccc23)CC1`, for which the antagonist equilibrium constant (Kb) (in general, the affinity of an antagonist, worked out from how it opposes an agonist) was 12.3 nM.

For another data set, the target named is Cytochrome P450 2D6 (Homo sapiens, UniProt P10635). In words: Inhibition of CYP2D6 in human liver microsomes in presence of NADPH by LC-MS/MS analysis.
Sequence of Cytochrome P450 2D6 (P10635 whole entry): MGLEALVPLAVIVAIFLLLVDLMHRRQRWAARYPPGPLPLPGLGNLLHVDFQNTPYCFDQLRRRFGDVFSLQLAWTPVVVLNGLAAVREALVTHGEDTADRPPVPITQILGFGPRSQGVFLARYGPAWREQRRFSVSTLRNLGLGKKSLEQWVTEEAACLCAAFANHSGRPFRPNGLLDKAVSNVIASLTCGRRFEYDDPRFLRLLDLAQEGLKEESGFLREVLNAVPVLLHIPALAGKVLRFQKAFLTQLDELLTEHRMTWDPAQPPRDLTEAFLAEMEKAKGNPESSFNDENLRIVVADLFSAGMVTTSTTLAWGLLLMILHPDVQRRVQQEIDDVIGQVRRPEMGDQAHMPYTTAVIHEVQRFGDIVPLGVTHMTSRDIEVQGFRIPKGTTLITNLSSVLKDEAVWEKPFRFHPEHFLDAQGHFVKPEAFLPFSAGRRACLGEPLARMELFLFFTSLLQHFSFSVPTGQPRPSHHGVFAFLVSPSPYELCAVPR
Settings: not given
On the technique in general: Liver microsomes are vesicles of endoplasmic reticulum, rich in cytochrome P450 enzymes.
For the compound `COc1ccc2c(c1)c(CN1CCCN(C)CC1)cn2S(=O)(=O)c1ccc(C(C)C)cc1.Cl.Cl`, the IC50 (commonly the midpoint of a concentration-inhibition curve) is 1900 nM.

Tested on in another data set: not listed separately
The data set can be described thus: Clearance in Wistar rat at 10 mg/kg, iv by LC-MS/MS analysis. Format: ADME, organism-based. To be noted: in vivo.
On to `CN1CCN(Cc2cn(S(=O)(=O)c3ccc(F)cc3)c3ccccc23)CC1`, for which the clearance (usually a measure of how efficiently the substance is removed, as volume per time) came out at 75 mL/min/kg.

The subject of a further data set is Rattus norvegicus. In words: Increase in acetylcholine level in Wistar rat ventral hippocampus at 1 mg/kg, sc after 4 hrs in presence of 1 mg/kg of donepezil administered sc by LC-MS/MS based microdialysis method relative to control. Format: functional.
Settings: not given
In the case of `CC12CC3CC(C)(C1)CC(N)(C3)C2` [MEMANTINE], the Activity was determined as 1203%.

A further data set has as its target T2, 5-hydroxytryptamine receptor 6. In words: Displacement of [3H]-LSD from recombinant human 5-HT6 receptor expressed in HEK293 cells after 60 mins.
Settings: not given
It is filed as cell-based. Background: Displacement assays read how much labelled ligand stays bound in the presence of the test substance.
On to `CN1CCN(Cc2cn(S(=O)(=O)c3ccc(F)cc3)c3ccccc23)CC1`, for which the Ki – broadly, a measure of affinity in units of concentration, obtained from inhibition or displacement – was determined as 8.76 nM.

The target in the next data set is 5-hydroxytryptamine receptor 2A (Homo sapiens) (UniProt P28223). The data set can be described thus: Displacement of [3H]-Ketanserine from recombinant human 5-HT2A receptor expressed in CHOK1 cell membranes after 60 mins by microbeta scintillation counting analysis.
Sequence of 5-hydroxytryptamine receptor 2A (Homo sapiens) (P28223 whole entry): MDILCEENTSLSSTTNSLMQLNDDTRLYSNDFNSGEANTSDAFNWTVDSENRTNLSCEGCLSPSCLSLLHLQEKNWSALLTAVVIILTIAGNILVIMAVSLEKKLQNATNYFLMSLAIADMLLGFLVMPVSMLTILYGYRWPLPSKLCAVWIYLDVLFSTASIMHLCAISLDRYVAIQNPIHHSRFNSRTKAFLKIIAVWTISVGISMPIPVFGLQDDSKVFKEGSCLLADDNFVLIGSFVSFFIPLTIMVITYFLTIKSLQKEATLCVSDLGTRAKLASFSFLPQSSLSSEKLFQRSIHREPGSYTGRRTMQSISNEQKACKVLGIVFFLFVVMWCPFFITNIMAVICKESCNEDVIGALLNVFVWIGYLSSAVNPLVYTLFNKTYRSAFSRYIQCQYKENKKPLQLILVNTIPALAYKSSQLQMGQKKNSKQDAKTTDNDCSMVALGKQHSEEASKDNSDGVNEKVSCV
Settings: not given
Regarding `CN1CCN(Cc2cn(S(=O)(=O)c3ccc(F)cc3)c3ccccc23)CC1`, the outcome was Active.

As for `COc1ccc2c(c1)c(CN1CCCN(C)CC1)cn2S(=O)(=O)c1ccc(C(C)C)cc1.Cl.Cl`, the outcome was Active.

Tested on in another data set: not listed separately
In words: Half life in Wistar rat at 10 mg/kg, iv by LC-MS/MS analysis. To be noted: in vivo. It is filed as ADME, organism-based.
As to `CN1CCN(Cc2cn(S(=O)(=O)c3ccc(F)cc3)c3ccccc23)CC1`, the half-life (in general, the time in which the quantity being followed falls by half) was 1.5 h.

Regarding `COc1ccc2c(c1)c(CN1CCCN(C)CC1)cn2S(=O)(=O)c1ccc(C(C)C)cc1.Cl.Cl`, the half-life was 5.7 h.

Tested on in a further data set: not listed separately
In words: Cmax in Wistar rat at 10 mg/kg, po by LC-MS/MS analysis. Format: ADME, organism-based. Further details: dose 10 mg/kg, route oral. Conditions: in vivo.
In the case of `CN1CCN(Cc2cn(S(=O)(=O)c3ccc(F)cc3)c3ccccc23)CC1`, the Cmax (commonly the highest concentration seen after dosing) was 125 ng/mL.

For the compound `COc1ccc2c(c1)c(CN1CCCN(C)CC1)cn2S(=O)(=O)c1ccc(C(C)C)cc1.Cl.Cl`, the Cmax was determined as 22 ng/mL.

Another data set has as its target 5-hydroxytryptamine receptor 4 (Homo sapiens) (UniProt Q13639). The data set can be described thus: Displacement of [3H]-GR113808 from recombinant human 5-HT4B receptor expressed in Chem1 cell membranes after 120 mins by microbeta scintillation counting analysis.
Settings: not given
Take `CN1CCN(Cc2cn(S(=O)(=O)c3ccc(F)cc3)c3ccccc23)CC1`: the outcome was inactive.

For the compound `COc1ccc2c(c1)c(CN1CCCN(C)CC1)cn2S(=O)(=O)c1ccc(C(C)C)cc1.Cl.Cl`, the result was inactive.

The next data set addresses T3, 5-hydroxytryptamine receptor 2C (Homo sapiens) (UniProt P28335).
T3 sequence (whole entry): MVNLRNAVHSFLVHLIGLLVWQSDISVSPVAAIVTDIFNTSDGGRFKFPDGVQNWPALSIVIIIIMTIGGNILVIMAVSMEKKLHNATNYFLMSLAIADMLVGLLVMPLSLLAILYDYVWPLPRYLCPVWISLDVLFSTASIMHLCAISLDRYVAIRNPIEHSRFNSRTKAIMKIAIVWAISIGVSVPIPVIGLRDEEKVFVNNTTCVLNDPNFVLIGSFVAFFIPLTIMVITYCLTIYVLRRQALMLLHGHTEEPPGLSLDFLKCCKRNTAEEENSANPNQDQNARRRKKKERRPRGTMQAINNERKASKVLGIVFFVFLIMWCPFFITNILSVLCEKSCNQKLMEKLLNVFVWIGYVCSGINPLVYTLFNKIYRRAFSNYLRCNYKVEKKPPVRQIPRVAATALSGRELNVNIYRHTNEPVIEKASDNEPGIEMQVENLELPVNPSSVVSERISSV
The data set can be described thus: Displacement of [3H]-Mesulergine from recombinant human 5-HT2C receptor expressed in HEK293 cell membranes after 180 mins by microbeta scintillation counting analysis.
Settings: not given
Take `CN1CCN(Cc2cn(S(=O)(=O)c3ccc(F)cc3)c3ccccc23)CC1`: the result was inactive.

As for `COc1ccc2c(c1)c(CN1CCCN(C)CC1)cn2S(=O)(=O)c1ccc(C(C)C)cc1.Cl.Cl`, the outcome was inactive.
